Converted amounts (≈) assume the structure as drawn. The source made the active and inactive calls. No cut-off for these calls is given here.
Columns and labels:
[1] = tested on: Staphylococcus aureus; test: Antimicrobial activity against vancomycin-intermediate resistant Staphylococcus aureus Mu50 graR mutant microdilution assay; assay type: functional
How it was run: (§1)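 Standardized CLSI broth microdilution was run in CSMHB with 10^5 CFU/ml inoculum and scored at 48 h. Values are medians of at least three independent experiments. Daptomycin MICs for Mu50 strains were read by Etest per the supplied protocol instead of microdilution.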

[2] = tested on: Staphylococcus aureus; test: Antimicrobial activity against vancomycin-intermediate resistant Staphylococcus aureus Mu50 vraG mutant microdilution assay; assay type: functional; how it was run: as §1
[3] = tested on: Staphylococcus aureus; test: Antimicrobial activity against wild type vancomycin-intermediate resistant Staphylococcus aureus Mu50 by microdilution assay; assay type: functional; how it was run: as §1
[4] = tested on: Staphylococcus aureus; test: Antimicrobial activity against vancomycin-intermediate resistant Staphylococcus aureus Mu50 vraG mutant expressing pEPSA5graRS1 plasmid by microdilution assay
[5] = tested on: Staphylococcus aureus; test: Antimicrobial activity against wild type vancomycin-intermediate resistant Staphylococcus aureus Mu50 expressing pEPSA5graRS2 plasmid by microdilution assay
[6] = tested on: Staphylococcus aureus; test: Antimicrobial activity against wild type vancomycin-intermediate resistant Staphylococcus aureus Mu50 expressing pEPSA5 plasmid by microdilution assay
[7] = tested on: Staphylococcus aureus; test: Antimicrobial activity against methicillin-resistant Staphylococcus aureus sacol1355 mutant assessed as hypersensitivity at 1 ug/ml; assay type: functional, organism-based
How it was run: (§2)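 Overnight CSMHB cultures (Mueller-Hinton broth with 25 μg/ml Ca2+ and 12.5 μg/ml Mg2+) were adjusted to A650 1.1 (~10^9 CFU/ml). They were diluted 200 μl per 7 ml CSMHB with or without 1 μg/ml vancomycin, and growth curves were plotted as A650 over time. Plasmid-carrying strains received 10 μg/ml chloramphenicol.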

[8] = tested on: Staphylococcus aureus; test: Antimicrobial activity against wild type vancomycin-intermediate resistant Staphylococcus aureus Mu50 expressing pEPSA5graRS1 plasmid by microdilution assay
[9] = tested on: Staphylococcus aureus; test: Antimicrobial activity against methicillin-resistant Staphylococcus aureus sacol2358 mutant assessed as hypersensitivity at 1 ug/ml; assay type: functional, organism-based; how it was run: as §2
[10] = tested on: Staphylococcus aureus; test: Antimicrobial activity against methicillin-resistant Staphylococcus aureus COL graR mutant assessed as hypersensitivity at 1 ug/ml; assay type: functional, organism-based; how it was run: as §2
[11] = tested on: Staphylococcus aureus; test: Antimicrobial activity against methicillin-resistant Staphylococcus aureus sacol2646 mutant assessed as hypersensitivity at 1 ug/ml; assay type: functional, organism-based; how it was run: as §2
[12] = tested on: Staphylococcus aureus; test: Antimicrobial activity against methicillin-resistant Staphylococcus aureus COL assessed as hypersensitivity at 1 ug/ml; assay type: functional, organism-based; how it was run: as §2
[13] = tested on: Staphylococcus aureus; test: Antimicrobial activity against wild type methicillin-resistant Staphylococcus aureus COL expressing pEPSA5graRS1 plasmid by microdilution assay
[14] = tested on: Staphylococcus aureus; test: Antimicrobial activity against wild type vancomycin-intermediate resistant Staphylococcus aureus Mu50 expressing pEPSA5graFG1 plasmid by microdilution assay
[15] = tested on: Staphylococcus aureus; test: Antimicrobial activity against wild type methicillin-resistant Staphylococcus aureus COL expressing pEPSA5graRS2 plasmid by microdilution assay; assay type: functional, organism-based
How it was run: (§3)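 CLSI broth microdilution was run in CSMHB with 10^5 CFU/ml for strains carrying pEPSA5-based plasmids. Chloramphenicol 10 μg/ml maintained the plasmid, and growth was scored at 72 h. Media were used with or without 0.5% xylose or glucose. MIC is the median over all conditions from three independent experiments.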

[16] = tested on: Staphylococcus aureus; test: Antimicrobial activity against wild type methicillin-resistant Staphylococcus aureus COL expressing pEPSA5 plasmid by microdilution assay; assay type: functional, organism-based; how it was run: as §3
[17] = tested on: Staphylococcus aureus; test: Antimicrobial activity against wild type methicillin-resistant Staphylococcus aureus COL by microdilution assay; assay type: functional, organism-based; how it was run: as §1
[18] = tested on: Staphylococcus aureus; test: Antimicrobial activity against methicillin-susceptible Staphylococcus aureus RN6390 graS by microdilution assay; assay type: functional, organism-based; how it was run: as §1
[19] = tested on: Staphylococcus aureus; test: Antimicrobial activity against methicillin-susceptible Staphylococcus aureus RN6390 graR by microdilution assay; assay type: functional, organism-based; how it was run: as §1
[20] = tested on: Staphylococcus aureus; test: Antimicrobial activity against methicillin-susceptible Staphylococcus aureus RN6390 vraG by microdilution assay; assay type: functional, organism-based; how it was run: as §1
[21] = tested on: Staphylococcus aureus; test: Antimicrobial activity against wild type methicillin-susceptible Staphylococcus aureus RN6390 by microdilution assay; assay type: functional, organism-based; how it was run: as §1
[22] = tested on: Staphylococcus aureus; settings: COL
[23] = tested on: Staphylococcus aureus; test: Antimicrobial activity against wild type methicillin-resistant Staphylococcus aureus COL expressing pEPSA5vraFG2 plasmid by microdilution assay; assay type: functional, organism-based; how it was run: as §3
[24] = tested on: Staphylococcus aureus; test: Antimicrobial activity against methicillin-resistant Staphylococcus aureus COL graS mutant by microdilution assay; assay type: functional, organism-based; how it was run: as §1
[25] = tested on: Staphylococcus aureus; test: Antimicrobial activity against methicillin-resistant Staphylococcus aureus COL vraG mutant by microdilution assay; assay type: functional, organism-based; how it was run: as §1
[26] = tested on: Staphylococcus aureus; test: Antimicrobial activity against methicillin-resistant Staphylococcus aureus COL graR mutant by microdilution assay; assay type: functional, organism-based; how it was run: as §1
[27] = tested on: Staphylococcus aureus; test: Antimicrobial activity against wild type methicillin-resistant Staphylococcus aureus COL expressing pEPSA5vraFG1 plasmid by microdilution assay; assay type: functional, organism-based; how it was run: as §3

Row | Compound | MIC [1] | MIC [2] | MIC [3] | further results
1 | CCCCCCCCCC(=O)N[C@@H](Cc1c[nH]c2ccccc12)C(=O)N[C@H](CC(N)=O)C(=O)N[C@@H](CC(=O)O)C(=O)N[C@@H]1C(=O)NCC(=O)N[C@@H](CCCN)C(=O)N[C@@H](CC(=O)O)C(=O)N[C@H](C)C(=O)N[C@@H](CC(=O)O)C(=O)NCC(=O)N[C@H](CO)C(=O)N[C@@H]([C@H](C)CC(=O)O)C(=O)N[C@@H](CC(=O)c2ccccc2N)C(=O)O[C@@H]1C | 1 µg/mL (≈ 0.617 µM) | 2 µg/mL (≈ 1.23 µM) | 2 µg/mL (≈ 1.23 µM) | –
2 | O=C(N[C@H](CO)[C@H](O)c1ccc([N+](=O)[O-])cc1)C(Cl)Cl [CHLORAMPHENICOL] | 8 µg/mL (≈ 24.8 µM) | 8 µg/mL (≈ 24.8 µM) | 8 µg/mL (≈ 24.8 µM) | –
3 | O=C(O)c1cn(C2CC2)c2cc(N3CCNCC3)c(F)cc2c1=O [CIPROFLOXACIN] | 64 µg/mL (≈ 193 µM) | 64 µg/mL (≈ 193 µM) | 32 µg/mL (≈ 96.6 µM) | –
4 | N[C@@H]1CONC1=O [CYCLOSERINE] | 64 µg/mL (≈ 627 µM) | 64 µg/mL (≈ 627 µM) | 128 µg/mL (≈ 1250 µM) | –
5 | CC[C@H]1OC(=O)[C@H](C)[C@@H](O[C@H]2C[C@@](C)(OC)[C@@H](O)[C@H](C)O2)[C@H](C)[C@@H](O[C@@H]2O[C@H](C)C[C@H](N(C)C)[C@H]2O)[C@](C)(O)C[C@@H](C)C(=O)[C@H](C)[C@@H](O)[C@]1(C)O [ERYTHROMYCIN] | 1020 µg/mL (≈ 1400 µM) | ≥ 2050 µg/mL | ≥ 2050 µg/mL | –
6 | C[C@@H]1O[C@@H]1P(=O)(O)O [FOSFOMYCIN] | 1020 µg/mL (≈ 7420 µM) | 1020 µg/mL (≈ 7420 µM) | 1020 µg/mL (≈ 7420 µM) | –
7 | CC[C@H](C)[C@@H]1NC(=O)[C@H](CO)NC(=O)[C@@H]2CCCN2C(=O)[C@H](C)NC(=O)CNC(=O)[C@H](CC(C)C)NC(=O)[C@H](CCCCN)N[C@H](CCCCN)NC(=O)[C@H](CCSC)NC(=O)[C@H](CCCNC(=N)N)NC(=O)[C@H](Cc2c[nH]c3ccccc23)NC(=O)[C@H](CCC(N)=O)NC(=O)[C@H](Cc2c[nH]c3ccccc23)NC(=O)[C@H](CCCNC(=N)N)NC(=O)[C@H](CCCNC(=N)N)NC(=O)[C@@H](NC(=O)[C@H](CCCCN)NC(=O)[C@@H](N)Cc2ccccc2)CSSC[C@@H](C(=O)N[C@H](C(=O)N[C@@H](CCCNC(=N)N)C(=O)N[C@@H](C)C(=O)N[C@@H](Cc2ccccc2)C(=O)O)C(C)C)NC(=O)[C@H]([C@@H](C)O)NC1=O [LACTOFERRICIN] | ≥ 512 µg/mL | ≥ 512 µg/mL | ≥ 512 µg/mL | –
8 | C/C(=C\C(=O)OCCCCCCCCC(=O)O)C[C@@H]1OC[C@H](C[C@@H]2O[C@H]2[C@@H](C)[C@H](C)O)[C@@H](O)[C@H]1O [MUPIROCIN] | 0.25 µg/mL (≈ 0.499 µM) | 0.25 µg/mL (≈ 0.499 µM) | 0.25 µg/mL (≈ 0.499 µM) | –
9 | CO[C@@H]1[C@@H](OC(N)=O)[C@@H](O)[C@H](Oc2ccc3c(O)c(NC(=O)c4ccc(O)c(CC=C(C)C)c4)c(=O)oc3c2C)OC1(C)C [NOVOBIOCIN] | 0.25 µg/mL (≈ 0.408 µM) | 0.125 µg/mL (≈ 0.204 µM) | 0.125 µg/mL (≈ 0.204 µM) | –
10 | Cc1onc(-c2ccccc2)c1C(=O)N[C@@H]1C(=O)N2[C@@H]1SC(C)(C)[C@@H]2C(=O)O [OXACILLIN] | 256 µg/mL (≈ 638 µM) | 1020 µg/mL (≈ 2550 µM) | 512 µg/mL (≈ 1280 µM) | –
11 | CO[C@H]1/C=C/O[C@@]2(C)Oc3c(C)c(O)c4c(O)c(c(/C=N/N5CCN(C)CC5)c(O)c4c3C2=O)NC(=O)/C(C)=C\C=C\[C@H](C)[C@H](O)[C@@H](C)[C@@H](O)[C@@H](C)[C@H](OC(C)=O)[C@@H]1C [RIFAMPIN] | 1020 µg/mL (≈ 1240 µM) | 1020 µg/mL (≈ 1240 µM) | 1020 µg/mL (≈ 1240 µM) | –
12 | CN(C)[C@@H]1C(O)=C(C(N)=O)C(=O)[C@@]2(O)C(O)=C3C(=O)c4c(O)cccc4[C@@](C)(O)[C@H]3C[C@@H]12 [TETRACYCLINE] | 128 µg/mL (≈ 288 µM) | 64 µg/mL (≈ 144 µM) | 64 µg/mL (≈ 144 µM) | –
13 | NC[C@H]1O[C@H](O[C@H]2[C@H](O)[C@@H](O[C@H]3O[C@H](CO)[C@@H](O)[C@H](N)[C@H]3O)[C@H](N)C[C@@H]2N)[C@H](N)C[C@@H]1O [TOBRAMYCIN] | ≥ 2050 µg/mL | ≥ 2050 µg/mL | ≥ 2050 µg/mL | –
14 | COc1cc(Cc2cnc(N)nc2N)cc(OC)c1OC [TRIMETHOPRIM] | 2 µg/mL (≈ 6.89 µM) | 4 µg/mL (≈ 13.8 µM) | 4 µg/mL (≈ 13.8 µM) | –
15 | CN[C@H](CC(C)C)C(=O)N[C@H]1C(=O)N[C@@H](CC(N)=O)C(=O)N[C@H]2C(=O)N[C@H]3C(=O)N[C@H](C(=O)N[C@H](C(=O)O)c4cc(O)cc(O)c4-c4cc3ccc4O)[C@H](O)c3ccc(c(Cl)c3)Oc3cc2cc(c3O[C@@H]2O[C@H](CO)[C@@H](O)[C@H](O)[C@H]2O[C@H]2C[C@](C)(N)[C@H](O)[C@H](C)O2)Oc2ccc(cc2Cl)[C@H]1O [VANCOMYCIN] | – | – | 8 µg/mL (≈ 5.52 µM) | MIC [4]: 8 µg/mL (≈ 5.52 µM); MIC [5]: 8 µg/mL (≈ 5.52 µM); MIC [6]: 8 µg/mL (≈ 5.52 µM); Activity [7]: inactive; MIC [8]: 8 µg/mL (≈ 5.52 µM); Activity [9]: inactive; Activity [10]: Active; Activity [11]: inactive; Activity [12]: inactive; MIC [13]: 8 µg/mL (≈ 5.52 µM); MIC [14]: 8 µg/mL (≈ 5.52 µM)
16 | POLYMYXIN B | 16 µg/mL | 16 µg/mL | 128 µg/mL | MIC [15]: 64 µg/mL; MIC [16]: 64 µg/mL; MIC [17]: 64 µg/mL; MIC [18]: 4 µg/mL; MIC [19]: 4 µg/mL; MIC [20]: 4 µg/mL; MIC [21]: 32 µg/mL; MIC [22]: 128 µg/mL; MIC [23]: 64 µg/mL; MIC [24]: 8 µg/mL; MIC [25]: 8 µg/mL; MIC [26]: 8 µg/mL; MIC [27]: 64 µg/mL
